The source made the active and inactive calls. The calls are words filed in the database; no cut-off is given here.
Legend:
Leishmania donovani [1] = experiment: Antileishmanial activity against Leishmania donovani axenic amastigotes; type: functional, organism-based
Method in brief: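 Axenic L. donovani amastigotes; IC50 is the mean of at least two independent assays.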

L6 = experiment: Cytotoxicity against rat L6 cells; type: cell-based
J774 = experiment: Cytotoxicity against mouse J774 cells; type: cell-based
Leishmania amazonensis [2] = experiment: Antileishmanial activity against Leishmania amazonensis in mouse J774 cells at <5 uM
[3] = Binding affinity to poly(dA-dT)2 assessed as melting temperature
Leishmania amazonensis [4] = experiment: Antileishmanial activity against Leishmania amazonensis in mouse J774 cells
Leishmania donovani [5] = experiment: Induction of mitochondrial dilation in Leishmania donovani axenic amastigotes at […] after 24 hrs; type: functional, organism-based
Leishmania donovani [6] = experiment: Induction of kinetoplast disintegration in Leishmania donovani axenic amastigotes at […] after 24 hrs; type: functional, organism-based

| Structure (SMILES) | IC50 (Leishmania donovani [1]) [nM] | IC50 (L6) [nM] | also measured |
| --- | --- | --- | --- |
| N=C(N)c1ccc(-c2ccc(-c3cnc(C(=N)N)nc3)cn2)cc1 | 2600 | 6400 | – |
| N=C(N)c1ccc(-c2ccc(-c3ccc(C(=N)N)nc3)cn2)cc1 | 510 | 20000 | – |
| N=C(N)c1ccc(-c2ccc(-c3ccc(C(=N)N)cn3)cc2)nc1 | > 100000 | – | – |
| N=C(N)c1ccc(-c2ccc(-c3ccc(C(=N)N)nc3)cc2)cn1 | 63 | 1200 | Activity (J774): Toxic; Activity (Leishmania amazonensis [2]): inactive |
| N=C(N)c1ccc(-c2cnc(-c3ccc(C(=N)N)nc3)nc2)cn1 | 1800 | 5300 | ΔTm [3]: 6.8 °C |
| C[C@@H]1[C@H](O)[C@@H](C)/C=C/C=C/C=C/C=C/C=C/C=C/C=C/[C@H](O[C@@H]2O[C@H](C)[C@@H](O)[C@H](N)[C@@H]2O)C[C@@H]2O[C@](O)(C[C@@H](O)C[C@@H](O)[C@H](O)CC[C@@H](O)C[C@@H](O)CC(=O)O[C@H]1C)C[C@H](O)[C@H]2C(=O)O (stereo in doubt) [AMPHOTERICIN B] | – | – | IC50 (Leishmania amazonensis [4]): 46 nM |
| N=C(N)c1ccc(-c2cnc(-c3ccc(C(=N)N)cc3)nc2)cc1 | 1100 | 41000 | – |
| N=C(N)c1ccc(-c2ccc(-c3ccc(C(=N)N)cc3)nc2)cc1 | 820 | 50000 | – |
| N=C(N)c1ccc(-c2ccc(-c3ccc(C(=N)N)cc3)nn2)cc1 | 720 | 31000 | – |
| N=C(N)c1ccc(-c2ccc(-c3cnc(C(=N)N)nc3)cc2)cc1 | 200 | 4700 | – |
| N=C(N)c1ncc(-c2ccc(-c3cnc(C(=N)N)nc3)cc2)cn1 | 1700 | 2200 | – |
| N=C(N)c1ccc(-c2ccc(-c3cnc(C(=N)N)cn3)cn2)cc1 | 16000 | 93000 | – |
| N=C(N)c1ccc(-c2cnc(-c3ccc(C(=N)N)cc3)cn2)cc1 | 560 | 43000 | – |
| N=C(N)c1ccc(-c2ccc(-c3ccc(C(=N)N)cn3)cc2)cc1 | 1400 | 27000 | – |
| N=C(N)c1ccc(-c2ccc(-c3ccc(C(=N)N)cc3)cc2)cc1 | 270 | 22000 | Activity (Leishmania donovani [5]): Active; Activity (Leishmania donovani [6]): Active; Activity (J774): Toxic; Activity (Leishmania amazonensis [2]): inactive |
| N=C(N)c1ccc(-c2ccc(-c3ccc(C(=N)N)cn3)cn2)cc1 | 6800 | 28000 | – |
| N=C(N)c1cnc(-c2ccc(-c3cnc(C(=N)N)cn3)cc2)cn1 | – | 47000 | – |
| N=C(N)c1ccc(-c2ccc(-c3ccc(C(=N)N)cc3)c(F)c2)cc1 | 340 | 6400 | ΔTm [3]: 15.1 °C |
| N=C(N)c1ccc(-c2ccc(-c3ccc(C(=N)N)nc3)cc2)cc1 | 84 | 2800 | – |

From ChEMBL document CHEMBL1141608, “Azaterphenyl diamidines as antileishmanial agents” (Bioorg Med Chem Lett, 2008)
